Activity calls are given as the source filed them.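 The calls were made as follows, unless noted: active = potentiation averaged over duplicate wells exceeding buffer-only control mean by more than 3 SD; inactive = the rest.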
System: not listed separately
Test: thallium flux activation in parental CHO cells, counter-screen for KCNQ1 potentiator project (AID 493006;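 active = duplicate-averaged activation above buffer control mean plus 5 SD of those controls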;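 as to activation: fluorescence ratio of max minus min over baseline after K+ and Tl+ depolarization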)
Details: parental CHO-K1 cells, FluxOR thallium flux, at 10 µM; hits give high values
In short: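 Material: parental CHO-K1 cells, FluxOR dye-loaded; Also added: Potassium/thallium depolarization pulse; Schedule: overnight 37 °C plating, 90 min dye, 20 min dark compound; Signal: kinetic FluxOR fluorescence, 10 s baseline, 110 s after stimulus.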

SMILES	outcome	activation
CC1(c2ccc(OC(F)F)cc2)NC(=O)N(CC(=O)Nc2ccc(OC(F)F)cc2)C1=O (stereo not given)	inactive	
COc1ccccc1C(=O)NNC(=O)C(=O)NC(C)(C)C		185% (active)
COc1ccc(C2c3ccc4ccccc4c3Oc3ncn(CCCO)c(=N)c32)cc1 (stereo not given)	inactive	
O=C(CSc1ncnc2c1cnn2-c1ccc(F)cc1)NC1CCCC1	inactive	
Cc1cc(/C=C2\SC(=Nc3ccc(F)cc3)NC2=O)c(C)n1-c1ccc(S(N)(=O)=O)cc1	inactive	
CC(C)Cc1c2c([nH]c(=S)c1C#N)CCCC2	inactive	
COc1ccccc1NC(=O)C(=O)NNC(=O)COc1ccc2ccccc2c1		442% (active)
COc1ccccc1OCCc1nnc(N)s1	inactive	
COc1ccc(-n2nc3c(c2NC(=O)c2ccc4c(c2)OCO4)CS(=O)(=O)C3)cc1		224% (active)
CC(=O)c1c(-c2ccccc2)c2cc([N+](=O)[O-])ccc2[nH]c1=O	inactive	
Cc1onc(-c2ccccc2)c1C(=O)NC(=S)Nc1sc2c(c1C#N)CCC(C)C2 (stereo not given)		145% (active)
CN(C)CC(CCCCC(CN(C)C)C(=O)c1ccccc1)C(=O)c1ccccc1 (stereo not given)	inactive	
C=CCn1c(N)c(C(=O)Nc2ccc(C)cc2)sc1=S	inactive	
Cc1ccccc1C(=O)Nc1nc(=S)ss1		250% (active)
O=S(=O)(/C=C/c1ccccc1)n1cnc2ccccc21	inactive	
O=C(NC(=S)Nc1ccccc1)c1ccc(Br)o1	inactive	
N#CC(c1cccc(Cl)c1)c1ccc2c(C(F)(F)F)cc(C(F)(F)F)nc2n1 (stereo not given)		144% (active)
CCn1c(O)c(N=NC2=NC(=O)CS2)c2ccccc21	inactive	
COc1ccc(Cl)cc1NC(=O)/C=C\C(=O)O	inactive	
Cc1cc(/C=N/NC(=O)CC#N)c(C)n1-c1ccc([N+](=O)[O-])cc1	inactive	

SMILES	outcome	activation
CCOc1ccc(/C=C2/SC(=O)NC2=S)cc1		425% (active)
CC(Oc1ccc(Br)cc1)C(=O)N1CCC(C(N)=O)CC1 (stereo not given)	inactive	
CC(C)c1ccc(/C=C2\SC(N3CCOCC3)=NC2=O)cc1	inactive	
O=C(Nc1nnc(-c2ccc3c(c2)CCCC3)o1)c1ccccc1Cl		184% (active)
O=C(NC(=S)Nc1ccccc1N1CCCC1)c1ccc([N+](=O)[O-])cc1		161% (active)
Cc1ccc(-c2nc3c(Cl)cc(Cl)cc3c(=O)n2O)cc1		828% (active)
CCSc1nnc(NC(=O)C2C3C=CC(C3)C2C(=O)O)s1 (stereo not given)	inactive	
COC(=O)c1sc(-c2ccc(C(C)(C)C)cc2)cc1NC(=O)/C=C/C(=O)O		427% (active)
COc1cccc(C(=O)NNC(=O)C(=O)Nc2ccc(OC)cc2OC)c1		178% (active)
CCN(CC)c1ccc(NC(=S)NC(=O)c2ccco2)cc1		263% (active)
Nc1nc(C23CC4CC(CC(C4)C2)C3)cs1	inactive	
CC(=O)NC(C1C(=O)CC(C)(C)CC1=O)(C(F)(F)F)C(F)(F)F	inactive	
CCC(C)[C@H](N)c1nnc(SCC(=O)Nc2cccc(Cl)c2)o1 (stereo not given in full)		210% (active)
Cc1ccc(-c2cc(C(=O)NCc3ccccn3)c3ccccc3n2)cc1C	inactive	
O=C1CCC(C(=O)N2CCSCC2)CN1Cc1cccc(C(F)(F)F)c1 (stereo not given)	inactive	
CCCCCCCCCCCCC/C=C/[C@@H](O)[C@@H](N)CO		406% (active)
COn1c(SCc2ccc(C)cc2C)nc2ccccc2c1=O	inactive	
c1ccc2[nH]c(-c3ccc4c(c3)OCO4)nc2c1	inactive	
Cc1cccc(NC(=S)NC(=O)c2ccc(Br)o2)c1C	inactive	
Cc1cc(Cl)ccc1OCC(=O)NNC(=O)C1CCCO1 (stereo not given)	inactive	

Target: Potassium voltage-gated channel subfamily KQT member 1 (Homo sapiens) (UniProt P51787)
Sequence (P51787 whole entry, looked up): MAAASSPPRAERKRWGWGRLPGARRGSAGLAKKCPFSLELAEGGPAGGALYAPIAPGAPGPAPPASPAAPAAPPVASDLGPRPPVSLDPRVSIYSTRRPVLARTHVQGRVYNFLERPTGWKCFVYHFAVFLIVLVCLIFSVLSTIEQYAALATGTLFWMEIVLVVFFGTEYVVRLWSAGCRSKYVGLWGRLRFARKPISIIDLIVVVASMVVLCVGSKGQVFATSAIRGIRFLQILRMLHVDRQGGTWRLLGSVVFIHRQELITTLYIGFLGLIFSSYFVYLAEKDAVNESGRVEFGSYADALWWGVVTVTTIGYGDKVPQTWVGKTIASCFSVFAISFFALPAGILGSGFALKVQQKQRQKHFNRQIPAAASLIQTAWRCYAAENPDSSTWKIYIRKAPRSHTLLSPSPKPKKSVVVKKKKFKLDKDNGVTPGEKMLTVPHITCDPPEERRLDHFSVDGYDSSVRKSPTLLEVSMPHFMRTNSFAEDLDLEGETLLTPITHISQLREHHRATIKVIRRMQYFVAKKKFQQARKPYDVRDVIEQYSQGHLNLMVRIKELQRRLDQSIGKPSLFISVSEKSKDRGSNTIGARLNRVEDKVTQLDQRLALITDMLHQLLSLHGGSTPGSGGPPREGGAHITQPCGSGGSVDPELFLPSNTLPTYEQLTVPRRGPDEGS
Test: KCNQ1 potassium channel potentiators, confirmation, FluxOR thallium flux, CHO cells, duplicates (AID 493007);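 as to outcome: cells depolarized by a potassium plus thallium sulfate stimulus after compound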
Details: KCNQ1 cell line, FluxOR thallium flux fluorescence, at 10 µM; hits give high values, % of reference activator effect, buffer zero
In short: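 System: KCNQ1-expressing CHO cell line; technique: kinetic thallium influx fluorescence with FluxOR dye, 10 s baseline, 110 s post-stimulus; timing: dye 90 min then compound 20 min, both at room temperature; controls: buffer-only wells as 0% and R-L3 activator as 100%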

SMILES	outcome	potentiation
CC1(c2ccc(OC(F)F)cc2)NC(=O)N(CC(=O)Nc2ccc(OC(F)F)cc2)C1=O (stereo not given)	inactive	
COc1ccccc1C(=O)NNC(=O)C(=O)NC(C)(C)C		68% (active)
COc1ccc(C2c3ccc4ccccc4c3Oc3ncn(CCCO)c(=N)c32)cc1 (stereo not given)	inactive	
O=C(CSc1ncnc2c1cnn2-c1ccc(F)cc1)NC1CCCC1	inactive	
Cc1cc(/C=C2\SC(=Nc3ccc(F)cc3)NC2=O)c(C)n1-c1ccc(S(N)(=O)=O)cc1	inactive	
CC(C)Cc1c2c([nH]c(=S)c1C#N)CCCC2	inactive	
COc1ccccc1NC(=O)C(=O)NNC(=O)COc1ccc2ccccc2c1		174% (active)
COc1ccccc1OCCc1nnc(N)s1	inactive	
COc1ccc(-n2nc3c(c2NC(=O)c2ccc4c(c2)OCO4)CS(=O)(=O)C3)cc1		75.5% (active)
CC(=O)c1c(-c2ccccc2)c2cc([N+](=O)[O-])ccc2[nH]c1=O	inactive	
Cc1onc(-c2ccccc2)c1C(=O)NC(=S)Nc1sc2c(c1C#N)CCC(C)C2 (stereo not given)		28% (active)
CN(C)CC(CCCCC(CN(C)C)C(=O)c1ccccc1)C(=O)c1ccccc1 (stereo not given)	inactive	
C=CCn1c(N)c(C(=O)Nc2ccc(C)cc2)sc1=S	inactive	
Cc1ccccc1C(=O)Nc1nc(=S)ss1		72% (active)
O=S(=O)(/C=C/c1ccccc1)n1cnc2ccccc21	inactive	
O=C(NC(=S)Nc1ccccc1)c1ccc(Br)o1		21.5% (active)
N#CC(c1cccc(Cl)c1)c1ccc2c(C(F)(F)F)cc(C(F)(F)F)nc2n1 (stereo not given)		234% (active)
CCn1c(O)c(N=NC2=NC(=O)CS2)c2ccccc21	inactive	
COc1ccc(Cl)cc1NC(=O)/C=C\C(=O)O	inactive	
Cc1cc(/C=N/NC(=O)CC#N)c(C)n1-c1ccc([N+](=O)[O-])cc1	inactive	

SMILES	outcome	potentiation
CCOc1ccc(/C=C2/SC(=O)NC2=S)cc1		138% (active)
CC(Oc1ccc(Br)cc1)C(=O)N1CCC(C(N)=O)CC1 (stereo not given)	inactive	
CC(C)c1ccc(/C=C2\SC(N3CCOCC3)=NC2=O)cc1	inactive	
O=C(Nc1nnc(-c2ccc3c(c2)CCCC3)o1)c1ccccc1Cl		83% (active)
O=C(NC(=S)Nc1ccccc1N1CCCC1)c1ccc([N+](=O)[O-])cc1		100% (active)
Cc1ccc(-c2nc3c(Cl)cc(Cl)cc3c(=O)n2O)cc1		414% (active)
CCSc1nnc(NC(=O)C2C3C=CC(C3)C2C(=O)O)s1 (stereo not given)	inactive	
COC(=O)c1sc(-c2ccc(C(C)(C)C)cc2)cc1NC(=O)/C=C/C(=O)O		130% (active)
COc1cccc(C(=O)NNC(=O)C(=O)Nc2ccc(OC)cc2OC)c1		41% (active)
CCN(CC)c1ccc(NC(=S)NC(=O)c2ccco2)cc1		104% (active)
Nc1nc(C23CC4CC(CC(C4)C2)C3)cs1	inactive	
CC(=O)NC(C1C(=O)CC(C)(C)CC1=O)(C(F)(F)F)C(F)(F)F	inactive	
CCC(C)[C@H](N)c1nnc(SCC(=O)Nc2cccc(Cl)c2)o1 (stereo not given in full)		39.5% (active)
Cc1ccc(-c2cc(C(=O)NCc3ccccn3)c3ccccc3n2)cc1C	inactive	
O=C1CCC(C(=O)N2CCSCC2)CN1Cc1cccc(C(F)(F)F)c1 (stereo not given)	inactive	
CCCCCCCCCCCCC/C=C/[C@@H](O)[C@@H](N)CO		218% (active)
COn1c(SCc2ccc(C)cc2C)nc2ccccc2c1=O	inactive	
c1ccc2[nH]c(-c3ccc4c(c3)OCO4)nc2c1	inactive	
Cc1cccc(NC(=S)NC(=O)c2ccc(Br)o2)c1C	inactive	
Cc1cc(Cl)ccc1OCC(=O)NNC(=O)C1CCCO1 (stereo not given)	inactive	

— PubChem BioAssay
